Measurements taken from ChEMBL document CHEMBL3091351, “The 3,7-diazabicyclo[3.3.1]nonane scaffold for subtype selective nicotinic acetylcholine receptor (nAChR) ligands. Part 1: the influence of different hydrogen bond acceptor systems on alkyl and (hetero)aryl substituents” (Bioorg Med Chem, 2013).
Active and inactive are the calls of the source. No cut-off for these calls is given here.

Key:
[1] = molecular target: T1, Neuronal acetylcholine receptor; alpha4/beta2 (Rattus norvegicus, UniProt P09483+P12390); experiment: Displacement of [3H]epibatidine from alpha4beta2 nAChR in Sprague-Dawley rat forebrain P2 fraction after 90 mins by liquid scintillation counting analysis
Summary of the method: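 Rat forebrain P2 membranes (60 µg protein) in HSS buffer with 0.5 nM (±)-[3H]epibatidine and 6–9 test concentrations. Incubated 90 min at 22 °C; non-specific binding defined with 300 µM (−)-nicotine. Filtered through PEI-presoaked glass fibre filters and counted by liquid scintillation. Run in duplicate to quadruplicate, with 2–10 independent experiments.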

[2] = Displacement of [3H]epibatidine from (alpha1)2beta1gammadelta nAChR in Torpedo californica electroplax after 90 mins by liquid scintillation counting analysis; parameters: species or system Tetronarce californica
Summary of the method: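 Torpedo californica electroplax membranes (60–70 µg) incubated with (±)-[3H]epibatidine and 6–9 test concentrations in HSS buffer, 90 min at 22 °C. 300 µM (−)-nicotine defined non-specific binding. PEI-presoaked glass fibre filtration, scintillation counting; duplicate to quadruplicate, 2–10 independent experiments.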

[3] = molecular target: T2, Neuronal acetylcholine receptor subunit alpha-7 (Rattus norvegicus, UniProt Q05941); experiment: Displacement of [3H]methyllycaconitine from alpha7 nAChR in Sprague-Dawley rat forebrain P2 fraction after 90 mins by liquid scintillation counting analysis
[4] = Displacement of [3H]epibatidine from alpha3beta4 nAChR in calf adrenal membranes fraction after 90 mins by liquid scintillation counting analysis; type: cell membranes, Bos taurus
Summary of the method: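 Calf adrenal membranes (60–70 µg) in HSS buffer with 0.5 nM (±)-[3H]epibatidine, 6–9 test concentrations, 90 min at 22 °C. Non-specific binding with 300 µM (−)-nicotine. PEI-presoaked glass fibre filtration, liquid scintillation read-out; duplicate to quadruplicate, 2–10 independent experiments.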

[5] = molecular target: T1, Neuronal acetylcholine receptor; alpha4/beta2; experiment: Displacement of [3H]nicotine from alpha4beta2 nAChR in Sprague-Dawley rat brain membrane fraction after 2 to 3 hrs by liquid scintillation counting analysis; type: cell membranes
[6] = molecular target: Neuronal acetylcholine receptor; alpha3/beta4 (Homo sapiens) (UniProt P30926+P32297); experiment: Agonist activity at human alpha3beta4 nAChR expressed in Xenopus laevis oocytes at 10 uM incubated for 8 secs followed by compound washout for 241 secs by Two-electrode voltage clamp assay; type: cell-based
Summary of the method: (§1)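 Stage V oocytes, defolliculated with collagenase, injected with 5–20 ng subunit cRNA and recorded 1–7 days later. Two-electrode clamp at −60 mV in Ringer's with 1 µM atropine, pH 7.2. Perfusion 2 ml/min for α7, 4 ml/min for the others. Test applications were bracketed by ACh controls (30 µM α1β1εδ, 60 µM α7, 100 µM α3β4, 30 µM α4β2).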

[7] = molecular target: Neuronal acetylcholine receptor; alpha4/beta2 (Homo sapiens, UniProt P17787+P43681); experiment: Displacement of [3H]nicotine from alpha4beta2 nAChR expressed in human SH-EP1 clonal cell membranes after 2 to 3 hrs by liquid scintillation counting analysis
[8] = molecular target: T2, Neuronal acetylcholine receptor subunit alpha-7; experiment: Displacement of [3H]methyllycaconitine from alpha7 nAChR in Sprague-Dawley rat brain membrane fraction after 2 hrs by liquid scintillation counting analysis; type: cell membranes
Summary of the method: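 Competition binding on rat forebrain P2 membranes (60–70 µg protein) with [3H]MLA across 6–9 test concentrations. Incubation 120 min at 22 °C; 1 µM MLA defined non-specific binding. Samples filtered on PEI-presoaked glass fibre, scintillation-counted; duplicate to quadruplicate, 2–10 independent experiments.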

[9] = molecular target: Neuronal acetylcholine receptor subunit alpha-7 (Homo sapiens) (UniProt P36544); experiment: Agonist activity at human alpha7 nAChR expressed in Xenopus laevis oocytes at 10 uM incubated for 12 secs followed by compound washout for 181 secs by Two-electrode voltage clamp assay; type: cell-based; summary of the method: as §1
Neuronal acetylcholine receptor subunit alpha-7 (Homo sapiens), sequence (P36544 whole entry): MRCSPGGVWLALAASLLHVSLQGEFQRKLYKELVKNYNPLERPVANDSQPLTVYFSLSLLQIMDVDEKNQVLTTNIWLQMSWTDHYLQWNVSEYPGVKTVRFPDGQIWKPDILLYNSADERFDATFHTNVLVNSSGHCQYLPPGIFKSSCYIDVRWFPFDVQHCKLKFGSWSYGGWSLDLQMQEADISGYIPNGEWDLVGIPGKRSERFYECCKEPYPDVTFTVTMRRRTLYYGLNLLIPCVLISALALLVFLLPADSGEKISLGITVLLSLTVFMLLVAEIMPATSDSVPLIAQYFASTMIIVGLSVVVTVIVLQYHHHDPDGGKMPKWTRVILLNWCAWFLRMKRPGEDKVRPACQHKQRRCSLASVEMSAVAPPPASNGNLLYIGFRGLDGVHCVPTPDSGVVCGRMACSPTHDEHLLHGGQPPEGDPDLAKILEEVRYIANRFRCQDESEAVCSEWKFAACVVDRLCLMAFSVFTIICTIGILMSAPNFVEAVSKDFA

Neuronal acetylcholine receptor; alpha4/beta2 (Homo sapiens, UniProt P17787+P43681), sequence (P17787 whole entry): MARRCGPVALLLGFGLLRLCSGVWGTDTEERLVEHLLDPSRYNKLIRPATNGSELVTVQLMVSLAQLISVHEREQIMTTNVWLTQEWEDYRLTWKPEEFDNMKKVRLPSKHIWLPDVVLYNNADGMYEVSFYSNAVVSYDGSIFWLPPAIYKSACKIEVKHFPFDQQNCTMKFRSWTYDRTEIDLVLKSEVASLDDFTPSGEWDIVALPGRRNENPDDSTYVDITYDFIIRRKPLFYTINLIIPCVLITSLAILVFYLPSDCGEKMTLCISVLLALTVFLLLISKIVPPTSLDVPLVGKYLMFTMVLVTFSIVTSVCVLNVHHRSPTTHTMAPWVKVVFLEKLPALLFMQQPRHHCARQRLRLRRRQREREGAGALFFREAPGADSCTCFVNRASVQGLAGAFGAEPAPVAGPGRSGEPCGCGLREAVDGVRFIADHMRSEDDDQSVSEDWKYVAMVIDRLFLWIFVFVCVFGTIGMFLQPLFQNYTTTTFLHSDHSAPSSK
Neuronal acetylcholine receptor; alpha4/beta2 (Homo sapiens, UniProt P17787+P43681), sequence (P43681 whole entry): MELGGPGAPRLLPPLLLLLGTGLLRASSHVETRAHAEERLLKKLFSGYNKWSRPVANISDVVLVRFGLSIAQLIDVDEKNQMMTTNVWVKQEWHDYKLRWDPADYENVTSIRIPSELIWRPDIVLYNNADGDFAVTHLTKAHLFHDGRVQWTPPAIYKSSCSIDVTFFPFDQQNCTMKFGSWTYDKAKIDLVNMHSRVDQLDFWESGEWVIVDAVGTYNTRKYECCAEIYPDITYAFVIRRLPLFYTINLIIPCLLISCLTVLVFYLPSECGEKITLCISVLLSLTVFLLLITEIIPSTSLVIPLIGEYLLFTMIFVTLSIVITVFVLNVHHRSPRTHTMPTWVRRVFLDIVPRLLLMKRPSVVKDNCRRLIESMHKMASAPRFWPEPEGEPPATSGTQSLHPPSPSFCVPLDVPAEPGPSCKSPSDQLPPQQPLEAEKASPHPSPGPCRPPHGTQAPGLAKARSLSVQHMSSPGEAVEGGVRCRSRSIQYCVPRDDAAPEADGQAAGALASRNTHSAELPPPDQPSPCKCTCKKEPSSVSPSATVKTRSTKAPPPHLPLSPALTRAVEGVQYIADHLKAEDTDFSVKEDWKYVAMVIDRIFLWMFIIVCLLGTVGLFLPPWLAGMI
T1 sequence (P09483 whole entry): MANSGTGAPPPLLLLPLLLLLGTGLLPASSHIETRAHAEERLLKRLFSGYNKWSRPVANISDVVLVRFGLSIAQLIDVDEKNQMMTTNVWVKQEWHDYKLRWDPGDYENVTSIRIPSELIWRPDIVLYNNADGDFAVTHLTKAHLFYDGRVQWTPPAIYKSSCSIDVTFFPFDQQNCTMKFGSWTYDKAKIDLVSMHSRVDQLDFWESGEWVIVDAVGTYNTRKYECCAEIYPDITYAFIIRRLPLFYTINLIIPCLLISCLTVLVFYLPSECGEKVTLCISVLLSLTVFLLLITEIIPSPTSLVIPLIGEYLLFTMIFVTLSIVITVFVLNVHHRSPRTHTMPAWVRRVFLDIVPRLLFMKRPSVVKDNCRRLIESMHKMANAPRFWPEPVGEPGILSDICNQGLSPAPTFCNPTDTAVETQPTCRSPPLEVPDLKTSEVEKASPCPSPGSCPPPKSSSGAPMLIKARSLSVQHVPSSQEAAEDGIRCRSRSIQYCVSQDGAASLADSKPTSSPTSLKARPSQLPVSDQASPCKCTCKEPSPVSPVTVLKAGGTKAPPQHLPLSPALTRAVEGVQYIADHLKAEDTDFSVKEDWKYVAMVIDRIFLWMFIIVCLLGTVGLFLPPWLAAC
T1 sequence (P12390 whole entry): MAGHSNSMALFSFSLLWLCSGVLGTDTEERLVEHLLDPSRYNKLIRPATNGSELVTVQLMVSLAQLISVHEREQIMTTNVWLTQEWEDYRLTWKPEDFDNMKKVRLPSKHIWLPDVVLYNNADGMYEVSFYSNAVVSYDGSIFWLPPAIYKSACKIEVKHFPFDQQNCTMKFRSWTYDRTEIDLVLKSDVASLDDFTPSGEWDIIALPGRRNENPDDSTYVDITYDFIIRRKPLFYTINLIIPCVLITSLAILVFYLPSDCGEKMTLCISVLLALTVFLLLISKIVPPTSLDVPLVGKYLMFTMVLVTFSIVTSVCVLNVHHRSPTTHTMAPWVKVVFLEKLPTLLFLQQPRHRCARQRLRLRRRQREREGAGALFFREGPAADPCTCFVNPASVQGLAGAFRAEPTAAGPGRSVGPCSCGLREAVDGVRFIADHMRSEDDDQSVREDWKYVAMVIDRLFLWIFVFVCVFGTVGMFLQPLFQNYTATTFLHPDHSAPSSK
T2 sequence (Q05941 whole entry): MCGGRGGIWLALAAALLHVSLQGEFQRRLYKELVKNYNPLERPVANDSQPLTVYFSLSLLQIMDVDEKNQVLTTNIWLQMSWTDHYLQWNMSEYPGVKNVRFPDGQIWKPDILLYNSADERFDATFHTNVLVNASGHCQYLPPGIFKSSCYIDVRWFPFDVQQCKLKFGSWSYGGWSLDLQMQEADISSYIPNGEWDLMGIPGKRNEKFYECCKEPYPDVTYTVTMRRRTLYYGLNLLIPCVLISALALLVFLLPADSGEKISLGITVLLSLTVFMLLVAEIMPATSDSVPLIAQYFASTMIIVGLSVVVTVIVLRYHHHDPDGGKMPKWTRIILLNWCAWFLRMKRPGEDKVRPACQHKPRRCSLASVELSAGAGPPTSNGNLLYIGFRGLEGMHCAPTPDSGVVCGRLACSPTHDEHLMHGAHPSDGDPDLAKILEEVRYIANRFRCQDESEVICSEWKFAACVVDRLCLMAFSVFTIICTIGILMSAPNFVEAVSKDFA

Row | SMILES | Ki [1] [nM] | Ki [2] [µM] | Ki [3] [µM] | Ki [4] [µM] | also measured
1 | CC(C)(C)OC(=O)N1C[C@@H]2CNC[C@@H](C2)C1 | 45 | > 10 | > 5 | 1.28 | –
2 | O=C(c1cnccn1)N1C[C@@H]2CNC[C@@H](C2)C1 | 73.2 | > 10 | > 10 | > 10 | –
3 | O=C(c1cc2ccccc2[nH]1)N1C[C@@H]2CNC[C@@H](C2)C1 | > 10000 | > 10 | > 10 | > 10 | –
4 | O=S(=O)(c1ccccc1)N1C[C@@H]2CNC[C@@H](C2)C1 | > 5000 | – | > 10 | > 10 | –
5 | CCC(=O)N1C[C@@H]2CNC[C@@H](C2)C1 | 4.5 | > 1 | > 2 | 0.329 | Ki [5]: 12.2 nM; Activity [6]: Active; Ki [7]: 10.4 nM; Ki [8]: 795 nM; Activity [9]: Active
6 | O=C(c1ccccc1Cl)N1C[C@@H]2CNC[C@@H](C2)C1 | > 10000 | – | – | – | –
7 | O=C(N1CCCC1)N1C[C@@H]2CNC[C@@H](C2)C1 | > 5000 | > 10 | > 10 | > 10 | –
8 | O=C(c1cncc(Br)c1)N1C[C@@H]2CNC[C@@H](C2)C1 | 292 | > 10 | > 10 | > 5 | –
9 | O=C(c1ccc(O)cc1)N1C[C@@H]2CNC[C@@H](C2)C1 | 105 | – | > 1 | – | –
10 | CC(C)(C)c1ccc(C(=O)N2C[C@@H]3CNC[C@@H](C3)C2)cc1 | > 10000 | > 10 | > 10 | > 10 | –
11 | O=C(c1cccc2ccccc12)N1C[C@@H]2CNC[C@@H](C2)C1 | > 10000 | – | > 10 | – | –
12 | O=C(c1ccccc1[N+](=O)[O-])N1C[C@@H]2CNC[C@@H](C2)C1 | > 10000 | > 10 | > 10 | > 10 | –
13 | O=C(c1cccs1)N1C[C@@H]2CNC[C@@H](C2)C1 | 17.6 | > 10 | > 10 | > 10 | –
14 | O=C(N1CCC(Cc2ccccc2)CC1)N1C[C@@H]2CNC[C@@H](C2)C1 | > 10000 | > 5 | > 5 | > 10 | –
15 | O=C(c1ccc2[nH]ccc2c1)N1C[C@@H]2CNC[C@@H](C2)C1 | 1800 | – | – | – | –
16 | N#Cc1ccc(S(=O)(=O)N2C[C@@H]3CNC[C@@H](C3)C2)cc1 | 645 | – | > 10 | > 10 | –
17 | Cn1cccc1C(=O)N1C[C@@H]2CNC[C@@H](C2)C1 | 662 | – | – | – | –
18 | CCCN1C[C@H]2C[C@@H](C1)CN(C(C)=O)C2 | > 5000 | – | – | – | –
19 | CC(C)C(=O)N1C[C@@H]2CNC[C@@H](C2)C1 | 50.3 | – | > 5 | 0.828 | Ki [5]: 102 nM; Ki [7]: 44.4 nM; Ki [8]: 645 nM
20 | O=C(C1CCCCC1)N1C[C@@H]2CNC[C@@H](C2)C1 | > 5000 | > 10 | > 10 | > 5 | –
21 | CCN1C[C@H]2C[C@@H](C1)CN(C(C)=O)C2 | > 5000 | – | – | – | –
22 | O=C(c1ccccc1)N1C[C@@H]2CNC[C@@H](C2)C1 | 454 | > 10 | > 10 | > 5 | –
23 | Cc1ccccc1C(=O)N1C[C@@H]2CNC[C@@H](C2)C1 | > 10000 | > 10 | > 10 | > 10 | –
24 | N#Cc1cccc(S(=O)(=O)N2C[C@@H]3CNC[C@@H](C3)C2)c1 | 970 | – | > 10 | > 10 | –
25 | CN(C)C(=O)N1C[C@@H]2CNC[C@@H](C2)C1 | 499 | – | – | > 1 | –
26 | O=C(c1cccc(Cl)c1)N1C[C@@H]2CNC[C@@H](C2)C1 | > 1000 | – | – | – | –
27 | O=C(c1cccc([N+](=O)[O-])c1)N1C[C@@H]2CNC[C@@H](C2)C1 | > 2000 | > 10 | > 10 | > 10 | –

Row | SMILES | Ki [1] [nM] | Ki [2] [µM] | Ki [3] [µM] | Ki [4] [µM] | also measured
28 | O=C(c1ccnc2ccccc12)N1C[C@@H]2CNC[C@@H](C2)C1 | 162 | > 10 | – | > 5 | –
29 | O=C(c1cccc(C(F)(F)F)c1)N1C[C@@H]2CNC[C@@H](C2)C1 | 147 | > 10 | – | > 3 | –
30 | CC(=O)N1C[C@@H]2C[C@@H](CN(C)C2)C1 | 200 | – | – | – | –
31 | O=S(=O)(c1ccc(Br)cc1)N1C[C@@H]2CNC[C@@H](C2)C1 | > 5000 | – | – | – | –
32 | Cc1ccc(C(=O)N2C[C@@H]3CNC[C@@H](C3)C2)cc1 | 221 | > 10 | > 10 | > 5 | –
33 | O=C(c1ccc(Br)cc1)N1C[C@@H]2CNC[C@@H](C2)C1 | 138 | – | > 10 | > 10 | –
34 | O=C(c1c[nH]c2ccccc12)N1C[C@@H]2CNC[C@@H](C2)C1 | > 10000 | > 10 | > 10 | > 10 | –
35 | O=C(c1ccc2ccccc2c1)N1C[C@@H]2CNC[C@@H](C2)C1 | 447 | – | > 10 | > 10 | –
36 | CCN(CC)C(=O)N1C[C@@H]2CNC[C@@H](C2)C1 | > 3000 | – | – | – | –
37 | N#Cc1ccc(C(=O)N2C[C@@H]3CNC[C@@H](C3)C2)cc1 | 20.7 | > 5 | > 10 | > 10 | –
38 | O=C(c1cccnc1)N1C[C@@H]2CNC[C@@H](C2)C1 | 455 | > 10 | > 10 | > 10 | –
39 | O=C(c1cccc(F)c1)N1C[C@@H]2CNC[C@@H](C2)C1 | 386 | > 10 | – | > 5 | –
40 | O=C(c1ccco1)N1C[C@@H]2CNC[C@@H](C2)C1 | 21.4 | > 10 | – | 2.24 | Ki [5]: 31 nM; Ki [7]: 9.9 nM; Ki [8]: 15000 nM
41 | O=C(c1ccc(F)cc1)N1C[C@@H]2CNC[C@@H](C2)C1 | 197 | > 10 | > 10 | > 10 | –
42 | O=C(c1ccc(Cl)nc1)N1C[C@@H]2CNC[C@@H](C2)C1 | 194 | – | – | > 1 | –
43 | COc1ccc(C(=O)N2C[C@@H]3CNC[C@@H](C3)C2)c(OC)c1 | > 1000 | > 10 | > 5 | > 5 | –
44 | O=C(c1ccc2ncccc2c1)N1C[C@@H]2CNC[C@@H](C2)C1 | 81.3 | – | > 10 | > 5 | –
45 | O=C(N1CCOCC1)N1C[C@@H]2CNC[C@@H](C2)C1 | 3800 | – | – | – | –
46 | O=C(c1ccc2cn[nH]c2c1)N1C[C@@H]2CNC[C@@H](C2)C1 | 205 | – | – | – | –
47 | O=C(c1ccc2ccccc2n1)N1C[C@@H]2CNC[C@@H](C2)C1 | > 1000 | > 10 | – | – | –
48 | c1ccc(CN2C[C@@H]3CNC[C@@H](C3)C2)cc1 | > 10000 | > 10 | > 5 | 0.57 | –
49 | O=C(c1ccc(Cl)cc1)N1C[C@@H]2CNC[C@@H](C2)C1 | 130 | – | > 10 | – | –
50 | Cc1ccc(S(=O)(=O)N2C[C@@H]3CNC[C@@H](C3)C2)cc1 | 858 | – | > 10 | > 10 | –
51 | CS(=O)(=O)N1C[C@@H]2CNC[C@@H](C2)C1 | > 5000 | > 10 | – | – | –
52 | O=[N+]([O-])c1ccc(S(=O)(=O)N2C[C@@H]3CNC[C@@H](C3)C2)cc1 | 135 | > 10 | > 10 | 5.7 | –
53 | O=C(c1ccc([N+](=O)[O-])cc1)N1C[C@@H]2CNC[C@@H](C2)C1 | 15.9 | > 5 | 1.73 | 4.2 | –
